Laboratory results from ChEMBL document CHEMBL2177069, “Novel peptidomimetic compounds containing redox active chalcogens and quinones as potential anticancer agents” (Eur J Med Chem, 2012).

Tests used:
DU-145 = test: Cytotoxicity against human DU145 cells; assay type: functional
Saccharomyces cerevisiae [1] = test: Growth inhibition of UFD2-deficient Saccharomyces cerevisiae YDL190C mutant at 20 ug/disc after 24 to 48 hrs by agar diffusion assay; assay type: functional; conditions: read-out: DIZ
In short: (§1)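 S. cerevisiae deletion mutants or wild type grown on YPD, seeded into liquid agar medium at an optical density of 0.1. 6 mm paper discs soaked with methanolic compound solution were placed on the plates and incubated at 30 °C. Growth was checked after 1 and 2 days, and the inhibition zone diameter was recorded in mm.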

Saccharomyces cerevisiae [2] = test: Growth inhibition of GTT2-deficient Saccharomyces cerevisiae YLL060C mutant at 20 ug/disc after 24 to 48 hrs by agar diffusion assay; assay type: functional; conditions: read-out: DIZ; in short: as §1
Saccharomyces cerevisiae [3] = test: Growth inhibition of WSC4-deficient Saccharomyces cerevisiae YHL028W mutant at 20 ug/disc 24 to 48 hrs by agar diffusion assay; assay type: functional; conditions: read-out: DIZ; in short: as §1
Saccharomyces cerevisiae [4] = test: Growth inhibition of PST2-deficient Saccharomyces cerevisiae YDR032C mutant at 20 ug/disc 24 to 48 hrs by agar diffusion assay; assay type: functional; conditions: read-out: DIZ; in short: as §1
Saccharomyces cerevisiae [5] = test: Growth inhibition of SOD1-deficient Saccharomyces cerevisiae YJR104C mutant at 20 ug/disc after 24 to 48 hrs by agar diffusion assay; assay type: functional; conditions: read-out: DIZ; in short: as §1
[6] = Cytotoxicity against human PHF cells after 24 hrs by MTT assay; assay type: cell-based
In short: (§2)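 MTT assay. Cells were seeded at 50,000 cells/mL in medium with 10% fetal calf serum and grown for two days at 37 °C, 10% CO2. Serial dilutions of compound were then added for 24 h. MTT was added (final 0.5 mg/mL) for 2 h, and the formazan was pelleted, washed, dissolved in isopropanol with 0.4% HCl and read at 590 nm. IC50 is the concentration giving 50% of untreated-control absorbance, taken from dose-response curves; mean of two parallel experiments.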

A-431 = test: Cytotoxicity against human A431 cells after 24 hrs by MTT assay; assay type: functional, cell-based; conditions: A-431, 24 h; in short: as §2
A498 [7] = test: Cytotoxicity against human A498 cells after 24 hrs by MTT assay; assay type: functional, cell-based; conditions: A498, 24 h; in short: as §2
MCF7 = test: Cytotoxicity against human MCF7 cells after 24 hrs by MTT assay; assay type: functional, cell-based; conditions: MCF7, 24 h; in short: as §2
MDA-MB-468 = test: Cytotoxicity against human MDA-MB-468 cells; assay type: functional
T47D = test: Cytotoxicity against human T47D cells; assay type: functional
MDA-MB-231 = test: Cytotoxicity against human MDA-MB-231 cells; assay type: functional
UO-31 = test: Cytotoxicity against human UO31 cells; assay type: functional
SN12C = test: Cytotoxicity against human SN12C cells; assay type: functional
RXF 393 = test: Cytotoxicity against human RXF393 cells; assay type: functional
ACHN = test: Cytotoxicity against human ACHN cells; assay type: functional
A498 [8] = test: Cytotoxicity against human A498 cells; assay type: functional
[9] = Cytotoxicity against human 786-O cells; assay type: functional
SK-OV-3 = test: Cytotoxicity against human SKOV3 cells; assay type: functional
NCI/ADR-RES = test: Cytotoxicity against human NCI/ADR-RES cells; assay type: functional
OVCAR-4 = test: Cytotoxicity against human OVCAR4 cells; assay type: functional
OVCAR-5 = test: Cytotoxicity against human OVCAR5 cells; assay type: functional
SK-MEL-28 = test: Cytotoxicity against human SK-MEL-28 cells; assay type: functional
SK-MEL-2 = test: Cytotoxicity against human SK-MEL-2 cells; assay type: functional
MDA-MB-435 = test: Cytotoxicity against human MDA-MB-435 cells; assay type: functional
Malme-3M = test: Cytotoxicity against human MALME-3M cells; assay type: functional
M14 = test: Cytotoxicity against human M14 cells; assay type: functional
U-251 = test: Cytotoxicity against human U251 cells; assay type: functional
LOX IMVI = test: Cytotoxicity against human LOXIMVI cells; assay type: functional
SNB-75 = test: Cytotoxicity against human SNB75 cells; assay type: functional
SF-539 = test: Cytotoxicity against human SF539 cells; assay type: functional
HT-29 = test: Cytotoxicity against human HT-29 cells; assay type: functional
HCT-116 = test: Cytotoxicity against human HCT116 cells; assay type: functional
HCT-15 = test: Cytotoxicity against human HCT15 cells; assay type: functional
HCC 2998 = test: Cytotoxicity against human HCC2998 cells; assay type: functional
COLO 205 = test: Cytotoxicity against human COLO205 cells; assay type: functional
NCI-H522 = test: Cytotoxicity against human NCI-H522 cells; assay type: functional
HOP-92 = test: Cytotoxicity against human HOP92 cells; assay type: functional
NCI-H226 = test: Cytotoxicity against human NCI-H226 cells; assay type: functional
MOLT-4 = test: Cytotoxicity against human MOLT4 cells; assay type: functional
[10] = read-out: pLC50 (the source's name) (converted)

Compound: CC1=C([Se]CC(OC(=O)[C@@H](CO)NC(=O)OC(C)(C)C)C(=O)NC(C)(C)C)C(=O)c2ccccc2C1=O (stereo partly drawn)
- GI50 (DU-145): 1.91 µM
- LC50 (DU-145): 6.03 µM
- TGI (DU-145; read-out: pTGI (converted)): 3.39 µM
- zone of inhibition at 20 µg/disc (Saccharomyces cerevisiae [1]): 13 mm
- zone of inhibition at 20 µg/disc (Saccharomyces cerevisiae [2]): 21 mm
- zone of inhibition at 20 µg/disc (Saccharomyces cerevisiae [3]): 19 mm
- zone of inhibition at 20 µg/disc (Saccharomyces cerevisiae [4]): 11 mm
- zone of inhibition at 20 µg/disc (Saccharomyces cerevisiae [5]): 22 mm
- IC50 [6]: 7 µM
- IC50 (A-431): 2 µM
- IC50 (A498 [7]): 5 µM
- IC50 (MCF7): 3 µM
- GI50 (MDA-MB-468): 0.759 µM
- LC50 (MDA-MB-468): 5.89 µM
- TGI (MDA-MB-468; read-out: pTGI (converted)): 2.29 µM
- GI50 (T47D): 0.331 µM
- LC50 (T47D): 8.91 µM
- TGI (T47D; read-out: pTGI (converted)): 1.07 µM
- GI50 (MDA-MB-231): 1.62 µM
- LC50 (MDA-MB-231): 6.03 µM
- TGI (MDA-MB-231; read-out: pTGI (converted)): 3.16 µM
- GI50 (UO-31): 1.45 µM
- LC50 (UO-31): 6.03 µM
- TGI (UO-31; read-out: pTGI (converted)): 2.95 µM
- GI50 (SN12C): 1.86 µM
- LC50 (SN12C): 6.31 µM
- TGI (SN12C; read-out: pTGI (converted)): 3.39 µM
- GI50 (RXF 393): 1.86 µM
- LC50 (RXF 393): 5.75 µM
- TGI (RXF 393; read-out: pTGI (converted)): 3.31 µM
- GI50 (ACHN): 1.58 µM
- LC50 (ACHN): 5.75 µM
- TGI (ACHN; read-out: pTGI (converted)): 3.02 µM
- GI50 (A498 [8]): 3.63 µM
- LC50 (50% lethal concentration) (A498 [8]): 39.8 µM
- TGI (A498 [8]; read-out: pTGI (converted)): 15.1 µM
- GI50 ([9]; 786-0): 1.95 µM
- LC50 ([9]; 786-0): 5.89 µM
- TGI ([9]; 786-0, read-out: pTGI (converted)): 3.39 µM
- GI50 (SK-OV-3): 1.26 µM
- LC50 (SK-OV-3): 5.13 µM
- TGI (SK-OV-3; read-out: pTGI (converted)): 2.57 µM
- GI50 (NCI/ADR-RES): 1.62 µM
- TGI (NCI/ADR-RES; read-out: pTGI (converted)): 3.09 µM
- GI50 (OVCAR-4): 1.23 µM
- LC50 (OVCAR-4): 5.01 µM
- TGI (OVCAR-4; read-out: pTGI (converted)): 2.51 µM
- GI50 (OVCAR-5): 2.09 µM
- LC50 (OVCAR-5): 6.61 µM
- TGI (OVCAR-5; read-out: pTGI (converted)): 3.72 µM
- GI50 (SK-MEL-28): 2.04 µM
- LC50 (SK-MEL-28): 6.17 µM
- TGI (SK-MEL-28; read-out: pTGI (converted)): 3.55 µM
- GI50 (SK-MEL-2): 2.19 µM
- LC50 (SK-MEL-2): 9.55 µM
- TGI (SK-MEL-2; read-out: pTGI (converted)): 4.57 µM
- GI50 (MDA-MB-435): 2 µM
- LC50 (MDA-MB-435): 8.32 µM
- TGI (MDA-MB-435; read-out: pTGI (converted)): 4.07 µM
- GI50 (Malme-3M): 2.04 µM
- LC50 (Malme-3M): 6.92 µM
- TGI (Malme-3M; read-out: pTGI (converted)): 3.8 µM
- GI50 (M14): 1.66 µM
- LC50 (M14): 5.62 µM
- TGI (M14; read-out: pTGI (converted)): 3.02 µM
- GI50 (U-251): 0.977 µM
- LC50 (U-251): 6.61 µM
- TGI (U-251; read-out: pTGI (converted)): 2.57 µM
- GI50 (LOX IMVI): 1.58 µM
- LC50 (LOX IMVI): 5.75 µM
- TGI (LOX IMVI; read-out: pTGI (converted)): 3.02 µM
- GI50 (SNB-75): 1.29 µM
- LC50 (SNB-75): 5.13 µM
- TGI (SNB-75; read-out: pTGI (converted)): 2.57 µM
- GI50 (SF-539): 1.58 µM
- LC50 (SF-539): 5.89 µM
- TGI (SF-539; read-out: pTGI (converted)): 3.09 µM
- GI50 (HT-29): 2.29 µM
- LC50 (HT-29): 9.77 µM
- TGI (HT-29; read-out: pTGI (converted)): 4.79 µM
- GI50 (HCT-116): 1.45 µM
- LC50 (HCT-116): 5.37 µM
- TGI (HCT-116; read-out: pTGI (converted)): 2.82 µM
- GI50 (HCT-15): 2 µM
- LC50 (HCT-15): 7.94 µM
- TGI (HCT-15; read-out: pTGI (converted)): 3.98 µM
- GI50 (HCC 2998): 1.82 µM
- LC50 (HCC 2998): 5.75 µM
- TGI (HCC 2998; read-out: pTGI (converted)): 3.24 µM
- GI50 (COLO 205): 1.82 µM
- CC50 (COLO 205; [10]): 6.03 µM
- TGI (COLO 205; read-out: pTGI (converted)): 3.31 µM
- GI50 (NCI-H522): 1.58 µM
- LC50 (NCI-H522): 6.17 µM
- TGI (NCI-H522; read-out: pTGI (converted)): 3.16 µM
- GI50 (HOP-92): 1.86 µM
- LC50 (50% lethal concentration) (HOP-92): 6.31 µM
- TGI (HOP-92; read-out: pTGI (converted)): 3.39 µM
- GI50 (NCI-H226): 1.95 µM
- CC50 (NCI-H226; [10]): 9.12 µM
- TGI (NCI-H226; read-out: pTGI (converted)): 4.17 µM
- GI50 (MOLT-4): 0.447 µM
- LC50 (MOLT-4): > 100 µM
